Measurements gathered from unrelated publications.
Protocols differ between the studies behind these lines.
Observed: metabolic stability
Host: rat

| SMILES | medium | tested at | pH | half-life |
| --- | --- | --- | --- | --- |
| C[C@]12CC[C@H]3[C@@H](CCC4=CC(=O)CC[C@@]43C)[C@@H]1CC[C@@H]2O | liver microsomes | 1 µM | pH 7.4 | 5.45 min |
| Cc1[nH]c(C)c(S(=O)(=O)Nc2ccc(S(=O)(=O)F)c(Cl)c2)c1C(=O)N1CCC(F)(F)C1 | liver microsomes | – | – | 11 min |
| CC(=O)c1c(C)c2cnc(Nc3ccc(C4CCN(CCS(C)(=O)=O)CC4)cn3)nc2n(C2CCCC2)c1=O | liver microsomes | – | – | 65.4 min |
| CC(C)CC(=O)OC[C@H]1O[C@@](C#N)(c2ccc3c(N)ncnn23)[C@H](O)[C@@H]1O | plasma | 5 µM | – | 0.422 min |
| Cc1ncc2n1-c1ccc(Cl)cc1C(c1ccccc1F)=NC2 | hepatocytes | – | – | 20.4 min |
| O=c1[nH]c2ccccc2n1C1CCN(CCCC(c2ccc(F)cc2)c2ccc(F)cc2)CC1 | liver microsomes | 100 ng/mL | – | 80 min |
| Cc1[nH]c(C)c(S(=O)(=O)Nc2ccc(S(F)(F)(F)(F)F)c(Cl)c2)c1C(=O)N1CCC(F)(F)C1 | liver microsomes | – | – | 34 min |
| C[C@]12CC[C@H]3[C@@H](CCC4=CC(=O)CC[C@@]43C)[C@@H]1CC[C@@H]2O | liver microsomes | – | – | 1.55 min |
